Measurements as given in the RNAGym collection of RNA variant scans (doi:10.1126/science.aae0568).
Fewer inactive variants are shown than the library holds.

B1: tRNA (parent)
chain: GUUCCGUUGGCGUAAUGGUAACGCGUCUCCCUCCUAAGGAGAAGACUGCGGGUUCGAGUCCCGUACGGAACG

Variants of: B1
Assay: yeast fitness relative to wild type (ratio to wild type); higher = fitter; tRNA-Arg(CCU), competitive growth, 37 C, YPD
Procedure, shortened: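 Gene amplicons from the start population and from each of six end populations were read by 100-nucleotide paired-end sequencing. Those end populations came from pooled Saccharomyces cerevisiae strains carrying tRNA-Arg(CCU) gene variants at the native locus, competed in YPD at 37°C for 24 hours. Fitness relative to wild type was worked out from changes in genotype frequencies. Genotypes needed ≥ 100 starting reads, and estimates < 0.5 were set to 0.5.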

Variant	yeast fitness
GUUCCGUUGGGGUAAUGGUAACGCGUCUCUCUCCUACGGAGAAGACUGCGGGUUCGAGUCCCGUACGGAUCG	≤ 0.5
GUUCCGUAGGCGUAAUGGUAACGCGUCUCCCUCCUUAGGAGAAGACUGCGGGUUGGAGCCCCGUACGGAACG	0.579
GCUCAGUUGGAGUAAUGGUAACGCGUCUCCCUCCUAAGGGGAAGACUGCGGGUUCGAGUCCCGUACGGAACG	≤ 0.5
GUUCCGUUGGCGUAAUGGCAACGCGGCUCCCUCCUAAGGAGAAGACUGCGGGUUCGGGUCCCGUACGGAACG	≤ 0.5
GUUCCGUUGGCGUAAUGGUUACGUGUCUCCCUCCUAAGGAGAAGACUGCGGGUUCGAGUCCCGUACGGAACG	0.841
GUUCCGUUGGUGUAAUGGUAACGCGUCUCCCUCCAAAAGAGAAGACUGCGGGUUGGAGUCCCGUACGGAACG	≤ 0.5
GUUCCGUUGGCAUAAUGGUAACGCGUAUCCCUCCUAAGGAGAAGACUGCGGGUUCGAGUCCCGUACCGAACG	0.548
GAUCCGUUGGCGUAAUGGUAACGCGUCUACCUCCUAAGGAGGAGACUGCGGGUACGAGUGCCGUACGAAACG	≤ 0.5
GUUCCGUUGGCGUAAUGGUAACGCGUCUCCCUCCUAAGGAGAAGACUGCGGAUUCGAGUACCGUACGGGACG	≤ 0.5
GUUCCGUUGGCGUAAUGGUAACGCGUCACCCUCCUAAGGAGAAGACUGCGGGUUCGAGUCCCGUAAGGAACG	0.575
GUUUCGUUGGCCUAAUGGUGACGCGUCUCCCUCCUAAGGAGAAGACAGUGGGUUCGUGUCACGUACGAAACG	≤ 0.5
GUUCCGUUGGCGUAAUGGUAACGCGUCUCCCUCCUAAGGAGACGACUGCGGGUUCGAGUCCCGGACGGAACG	0.618
GUUCCGUUGGCGUAAUGGUAACGCGUCUCCGUCCUAAGGAGAGGACUGUGGGUUCGAGUCCCGUACGAAACG	0.558
GUUGCGUUGGCGUAAUGGUAACGCGUCUCCCUCCUAAGGAGAAGACUGCGGGUUCGAGUCACGUACAGAACG	0.553
GUUCCGUUGGCGUAAUGGUAACGCAUCUCCUUCCUAACGAGAAGACUGCGGGUCCGAGUCCCGUACGGAACG	0.654
GUUCCGUUGGAGUAAUGGUAACGCGUGUCCCUCCUAAGGAGAAGACUGCGGGUUCGAGUCGCGUACGGAACG	0.52
GUUCCAUUGGCGUAAUGGUAAGGUGUCUCCCUCCUAAGGAGAAGACAGCGGGUUCGAGUCCCGUACGGACCG	≤ 0.5
GUUCCGUUGGCGUAAUGGUAACGGGUCUCCUUCUUAAGGAGAAGACUGUGGGUUCGAGUCCCGUACGGCACG	≤ 0.5
GUUCCGUUGGCGUAAUGGUAAGGCAUCUCCCUCCUAAGGACAAGACUGCGGGUUCGUGUCCCGUACGGAACG	≤ 0.5

Variant	yeast fitness
GUUCCGUUGGCGUAAUGGGAAUGCGUCUCCCUCCUAAGGAGAAGACUGCGGAUUCGAGUCCCGUACGGAACG	≤ 0.5
GUUCCGUUGACGUAAUGGUAACGCGUCUCCCUCCUAAGGAGCCGACUGCGGGUUCGAGUCCCGUAAGGAACG	≤ 0.5
GUUACGUUGGCGCAAUGGUAACCCGUCUCCCUCGUAAGGAGAAGGCUGCGGGCUCGAGUCCCGAACGGAACG	0.675
GUUCCCUUGGCGUAAGGGUAACGCGUUUCCCUCCUAAGGAGAAGACUGCGGGUUCGAGUCCCGUACGGAACG	≤ 0.5
GUUCUGUUGGCGUGAUGGUAACGCGUCUCCCUCCUAAGGAGAAGACUGCCGGUUUGGGUCCCGUAUGGAACG	≤ 0.5
GUUCCGUUGGCAUAAUGGUAACGCGUCUCCCUCCUCCGGAGAAGACUGCGGGGUCGAGUCCCGUACGGACCG	≤ 0.5
GUUCCGUUGGCGUAAUGGUAAUGGGUCUCCCUCCUAAGGAGAAGACCGCGGGUUCGAGUCACGUACGGAACG	≤ 0.5
GUUCCAUUGGAGUAGUGGUAACGCGUCUCCCUCCUAAGGAGAAGACUGGGCGUUCGAGUCCCGUACGGAACG	≤ 0.5
GUUCCGUUGGCGUAAUGGUAACGCGUCUCCCUCCUAAGGAGGAGCCUCCGGGUUCGAGUCCCGUACGGAACG	≤ 0.5
GUUUCGUUGGCAUAAUGGUAACGCGUCUCCCUCCUAAGCAGAAAACUGCGGGUUCGUGUCCCGUACGGAACG	≤ 0.5
GUUCCGUUGGCGUAAUGCUAACGCGUCUCCGUCCUAAGGAGAACACUGCGGGUUCGAGUCCCGUACGGAACG	0.658
GUUCCGUUGGCGUAAUGGUAACGCGUCUCCCUCCUAAGGAGUAGACUGUGGGUUCGAGUCCCGUACGGAACG	0.975
GUACCGUUGGCGUAAUGGUAACGCGUAUCUCUCCUAAGGACAUGACUGAGGGUUCGAGUCCCGUACGGAACG	≤ 0.5
GUUCCGUUGGCGUAAUGGUAACGCGUCUCCCUCCUAAGGGGAAGACUGCGGGUUCGAGUCCCGUACGUAACG	0.857
GUUCCGUGGGCGUAAUGGUAACGCGUCUCUGUCCUAAGGAGAAGACUGCGGGUUCGAGUCCCGUAGGGAACG	≤ 0.5
GUUCCGUUGGCGUAGUGGUAACGCGUCUCCCUCCUAAGGAGUAGACUGCGGGUUCGAGUCCCGUACGGAACG	0.971
GUUCCGUUGGCGUAAUGAUAACGCAUCUCCCUCCUAAGGAGAAGACUGCGGGUUCGAGUCCCGUACGGAGCG	0.54
GUUCCGUUGGCGUACUGGUAACGCGUCUCCCUUCUUAGGAGAAGACUGCGGGUUCGAGUCCCGUAUGGAACG	≤ 0.5
